Data reported in PMC10213863 (Cell Reports Medicine, 2023).

Target: T1, TLR7 (Homo sapiens, UniProt Q9NYK1)
T1 sequence (Q9NYK1 27-1049): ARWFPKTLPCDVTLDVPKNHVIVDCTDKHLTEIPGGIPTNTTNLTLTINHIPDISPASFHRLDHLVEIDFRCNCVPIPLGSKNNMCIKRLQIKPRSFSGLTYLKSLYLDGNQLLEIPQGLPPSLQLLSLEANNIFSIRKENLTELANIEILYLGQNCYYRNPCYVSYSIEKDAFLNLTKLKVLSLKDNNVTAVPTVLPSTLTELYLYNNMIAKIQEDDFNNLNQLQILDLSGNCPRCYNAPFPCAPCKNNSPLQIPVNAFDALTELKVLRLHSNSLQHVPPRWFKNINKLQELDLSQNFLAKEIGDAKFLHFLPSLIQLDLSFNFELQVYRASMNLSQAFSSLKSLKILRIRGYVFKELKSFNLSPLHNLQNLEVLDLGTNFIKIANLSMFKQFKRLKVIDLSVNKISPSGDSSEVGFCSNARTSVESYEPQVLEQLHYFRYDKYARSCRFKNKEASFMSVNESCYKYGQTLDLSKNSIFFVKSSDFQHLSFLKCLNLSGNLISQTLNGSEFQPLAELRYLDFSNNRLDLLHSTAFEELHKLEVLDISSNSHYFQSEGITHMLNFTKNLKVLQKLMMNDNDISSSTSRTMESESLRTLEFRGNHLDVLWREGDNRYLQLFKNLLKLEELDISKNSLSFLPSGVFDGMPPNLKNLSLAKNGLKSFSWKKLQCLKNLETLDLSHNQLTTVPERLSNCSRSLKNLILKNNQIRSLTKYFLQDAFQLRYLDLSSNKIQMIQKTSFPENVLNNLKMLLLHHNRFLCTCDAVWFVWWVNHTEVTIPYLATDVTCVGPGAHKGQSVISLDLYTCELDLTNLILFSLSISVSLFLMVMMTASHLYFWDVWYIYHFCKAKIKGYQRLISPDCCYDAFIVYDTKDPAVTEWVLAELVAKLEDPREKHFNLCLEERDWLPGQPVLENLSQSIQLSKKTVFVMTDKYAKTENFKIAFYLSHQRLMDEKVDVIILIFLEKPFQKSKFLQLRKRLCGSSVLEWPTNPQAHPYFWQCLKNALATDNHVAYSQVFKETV
Assay: Human whole blood assay, ssRNA-IFN-α
Assay type: cell-based
Method in brief: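 Fresh human blood or 129/Sv mouse blood was taken into citrate and diluted 1:1 with RPMI1640. It was pre-incubated 30 min at 37°C, 5% CO2 with increasing concentrations of test compound or 0.25% v/v DMSO (final). Blood was then stimulated with TLR agonists at doses from earlier work, or with R848 (3 μM), and cytokines were quantified. Viability was checked by ATPlite luminescence.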

## Cc1cc(N2CCc3c(c(C)nn3CC34CCC(NC(=O)[C@@H]5COCCN5)(CC3)CC4)C2)c2cnn(C)c2n1 [MHV370, (S)-N-(4-((5-(1,6-dimethyl-1H-pyrazolo[3,4-b]pyridin-4-yl)-3-methyl-4,5,6,7-tetrahydro-1H-pyrazolo[4,3-c]pyridin-1-yl)methyl)bicyclo[2.2.2]octan-1-yl)morpholine-3-carboxamide]
  IC50: 8.4 ± 1 nM
